Data as given in ChEMBL document CHEMBL4680084, “New β-Lactam Derivatives Modulate Cell Adhesion and Signaling Mediated by RGD-Binding and Leukocyte Integrins” (J Med Chem, 2016).
Activity calls are given as the source filed them. No cut-off for these calls is given here.

Legend:
Integrin alpha-V/beta-3 [1] = target: T1, Integrin alpha-V/beta-3 (Homo sapiens, UniProt P05106+P06756); assay: Agonist activity at alphaVbeta3 in human SK-MEL-24 cells assessed as increase in cell adhesion to fibronectin at 10 ug/ml pre-incubated for 30 mins and further incubated for 1 hr in presence of neutralizing antibody against the alphaV integrin subunit by nitrophenyl-N-acetyl-beta-D-glucosaminide substrate based chromogenic assay; settings: dose 10.0 µg/ml, time 90.0 min
K562 = assay: Toxicity in human K562 cells assessed as induction of cell necrosis and/or apoptosis incubated for 3 hrs by annexin V-PE and 7-AAD staining based by flow cytometry; settings: k562, 3 h
In short: (§1)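 After 3 h incubation, cells resuspended in complete medium and stained with annexin V-PE/7-AAD reagent for 20 min at room temperature in the dark. Flow cytometry sorted cells into viable, early apoptotic and late apoptotic/necrotic populations.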

[2] = target: T2, Integrin alpha-L/beta-2 (LFA-1) (Homo sapiens, UniProt P05107+P20701); assay: Agonist activity at alphaLbeta2 in human Jurkat E6.1 cells assessed as increase in cell adhesion to ICAM1 pre-incubated for 30 mins before ICAM1 and further incubated for 30 mins by […]; type: cell-based
In short: (§2)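 Jurkat E6.1 cells labelled with CellTracker green CMFDA (12.5 µM, 30 min, 37 °C), washed, then pre-incubated 30 min at 37 °C with compound or methanol. Plated at 500,000/well on VCAM-1 (α4β1) or ICAM-1 (αLβ2) coated wells (5 µg/mL) for 30 min at 37 °C. Cells lysed in 0.5% Triton X-100; fluorescence read Ex485/Em535. Quadruplicate, at least three repeats.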

Integrin alpha-5/beta-1 [3] = target: T3, Integrin alpha-5/beta-1 (Homo sapiens, UniProt P05556+P08648); assay: Inhibition of fibronectin binding to alpha5beta1 isolated from human K562 cells incubated for 1 hr by […] competitive solid-phase binding assay; type: tissue-based
In short: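 Plates coated overnight at 4 °C in carbonate buffer pH 9.6 with fibronectin 0.5 µg/mL (αvβ3, αvβ6, α5β1), fibrinogen 10 µg/mL (αIIbβ3, αvβ5) or ICAM-1 (αLβ2). Blocked 1 h in buffer containing Ca/Mg/Mn 1 mM each and 1% BSA. Purified integrin (3–10 µg/mL) incubated with compound (10⁻⁴–10⁻¹⁰ M) 1 h at room temperature. Bound integrin detected with primary antibody then AlexaFluor488 secondary, Ex485/Em535. Duplicate, at least three repeats.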

SK-MEL-24 = assay: Toxicity in human SK-MEL-24 cells assessed as induction of cell necrosis and/or apoptosis incubated for 3 hrs by annexin V-PE and 7-AAD staining based by flow cytometry; settings: sk-mel-24, 3 h; in short: as §1
Integrin alpha-V/beta-6 [4] = target: T4, Integrin alpha-V/beta-6 (Homo sapiens, UniProt P06756+P18564); assay: Antagonist activity at alphaVbeta6 in human HT-29 cells assessed as reduction in cell adhesion to fibronectin pre-incubated for 30 mins before fibronectin and further incubated for 1 hr by nitrophenyl-N-acetyl-beta-D-glucosaminide substrate based chromogenic assay
In short: (§3)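 Compound or methanol vehicle pre-incubated with cells for 30 min at room temperature. Cells then plated on wells coated overnight at 4 °C with fibronectin 10 µg/mL (SK-MEL-24, K562, HT-29) or fibrinogen 10 µg/mL (MCF7, HEL). Seeding was 50,000 cells/well, or 100000 for HEL. Adhesion ran 1 h at room temperature. Wells washed with 1% BSA/PBS. Quadruplicate, at least three repeats.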

Integrin alpha-V/beta-5 [5] = target: T5, Integrin alpha-V/beta-5 (Homo sapiens, UniProt P06756+P18084); assay: Inhibition of fibrinogen binding to alphaVbeta5 isolated form human mCf7 cells incubated for 1 hr by […] competitive solid-phase binding assay
Integrin alpha-V/beta-6 [6] = target: T4, Integrin alpha-V/beta-6; assay: Agonist activity at alphaVbeta6 in human HT-29 cells assessed as increase in cell adhesion to fibronectin pre-incubated for 30 mins before fibronectin and further incubated for 1 hr by nitrophenyl-N-acetyl-beta-D-glucosaminide substrate based chromogenic assay
In short: as §3, with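 “BSA/PBS. Adherent cells read by hexosaminidase substrate, absorbance 405 nm.” for “BSA/PBS.”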

Integrin alpha-4/beta-1 [7] = target: T6, Integrin alpha-4/beta-1 (Homo sapiens, UniProt P05556+P13612); assay: Antagonist activity at alpha4beta1 in human Jurkat E6.1 cells assessed as reduction in cell adhesion to VCAM1 pre-incubated for 30 mins before VCAM1 and further incubated for 30 mins by […]; type: cell-based
Integrin alpha-4/beta-1 [8] = target: T6, Integrin alpha-4/beta-1; assay: Agonist activity at alpha4beta1 in human Jurkat E6.1 cells assessed as increase in cell adhesion to VCAM1 pre-incubated for 30 mins before VCAM1 and further incubated for 30 mins by […]; type: cell-based; in short: as §2
HT-29 = assay: Toxicity in human HT-29 cells assessed as induction of cell necrosis and/or apoptosis incubated for 3 hrs by annexin V-PE and 7-AAD staining based by flow cytometry; settings: ht-29, 3 h; in short: as §1
Integrin alpha-V/beta-5 [9] = target: T5, Integrin alpha-V/beta-5; assay: Agonist activity at alphaVbeta5 in human MCF7 cells assessed as increase in cell adhesion to fibrinogen pre-incubated for 30 mins before fibrinogen and further incubated for 1 hr by nitrophenyl-N-acetyl-beta-D-glucosaminide substrate based chromogenic assay
In short: as §3, with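 “BSA/PBS. Adherent cells read by hexosaminidase substrate, absorbance 405 nm.” for “BSA/PBS.”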

[10] = target: T7, Integrin alpha-IIb/beta-3 (Homo sapiens, UniProt P05106+P08514); assay: Agonist activity at alpha2bbeta3 in human HEL cells assessed as increase in cell adhesion to fibrinogen pre-incubated for 30 mins before fibrinogen and further incubated for 1 hr by nitrophenyl-N-acetyl-beta-D-glucosaminide substrate based chromogenic assay; in short: as §3
Integrin alpha-V/beta-3 [11] = target: T1, Integrin alpha-V/beta-3; assay: Agonist activity at human alphaVbeta3 expressed in HEK293 cells assessed as increase in ERK1/2 phosphorylation by Western blot analysis; type: cell-based; settings: filed as agonist
Integrin alpha-4/beta-1 [12] = target: T6, Integrin alpha-4/beta-1; assay: Inhibition of fibronectin binding to […] isolated from human Jurkat E6.1 cells incubated for 1 hr by scintillation-proximity assay based competitive solid-phase binding assay; type: tissue-based
Integrin alpha-V/beta-3 [13] = target: T1, Integrin alpha-V/beta-3; assay: Agonist activity at alphaVbeta3 in human SK-MEL-24 cells assessed as increase in cell adhesion to fibronectin at 2 to 10 ug/ml pre-incubated for 30 mins and further incubated for 1 hr by nitrophenyl-N-acetyl-beta-D-glucosaminide substrate based chromogenic assay; settings: filed as agonist, dose 2-10 µg/ml, time 90.0 min
[14] = target: T7, Integrin alpha-IIb/beta-3; assay: Inhibition of fibrinogen binding to alpha2bbeta3 isolated from human HEL cells incubated for 1 hr by […] competitive solid-phase binding assay
[15] = target: T7, Integrin alpha-IIb/beta-3; assay: Antagonist activity at alpha2bbeta3 in human HEL cells assessed as reduction in cell adhesion to fibrinogen pre-incubated for 30 mins before fibrinogen and further incubated for 1 hr by nitrophenyl-N-acetyl-beta-D-glucosaminide substrate based chromogenic assay; in short: as §3
Integrin alpha-V/beta-3 [16] = target: T1, Integrin alpha-V/beta-3; assay: Agonist activity at alphaVbeta3 in human SK-MEL-24 cells assessed as increase in cell adhesion to fibronectin at 10 ug/ml pre-incubated for 30 mins and further incubated for 1 hr in presence of in presence of integrin antagonist c(-RGDfV) by nitrophenyl-N-acetyl-beta-D-glucosaminide substrate based chromogenic assay; settings: dose 10.0 µg/ml, time 90.0 min
HEL = assay: Toxicity in human HEL cells assessed as induction of cell necrosis and/or apoptosis incubated for 3 hrs by annexin V-PE and 7-AAD staining based by flow cytometry; in short: as §1
Integrin alpha-V/beta-6 [17] = target: T4, Integrin alpha-V/beta-6; assay: Inhibition of fibronectin binding to alphaVbeta6 isolated form human HT-29 cells incubated for 1 hr by […] competitive solid-phase binding assay; type: tissue-based
MCF7 = assay: Toxicity in human MCF7 cells assessed as induction of cell necrosis and/or apoptosis incubated for 3 hrs by annexin V-PE and 7-AAD staining based by flow cytometry; settings: mcf7, 3 h; in short: as §1
Integrin alpha-V/beta-3 [18] = target: T1, Integrin alpha-V/beta-3; assay: Inhibition of fibronectin binding to human recombinant alphaVbeta3 expressed in HEK293 cells incubated for 1 hr by […] competitive solid-phase binding assay; type: cell-based
[19] = target: T2, Integrin alpha-L/beta-2 (LFA-1); assay: Antagonist activity at alphaLbeta2 in human Jurkat E6.1 cells assessed as reduction in cell adhesion to ICAM1 pre-incubated for 30 mins before ICAM1 and further incubated for 30 mins by […]; type: cell-based; in short: as §2
Integrin alpha-5/beta-1 [20] = target: T3, Integrin alpha-5/beta-1; assay: Antagonist activity at alpha5beta1 in human K562 cells assessed as reduction in cell adhesion to fibronectin pre-incubated for 30 mins before fibronectin and further incubated for 1 hr by nitrophenyl-N-acetyl-beta-D-glucosaminide substrate based chromogenic assay
In short: as §3, with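 “BSA/PBS. Adherent cells read by hexosaminidase substrate, absorbance 405 nm.” for “BSA/PBS.”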

Integrin alpha-4/beta-1 [21] = target: T6, Integrin alpha-4/beta-1; assay: Antagonist activity at alpha4beta1 in human Jurkat E6.1 cells assessed as reduction in VCAM-1 induced ERK1/2 phosphorylation at 1 to 100 nM by Western blot analysis; type: cell-based; settings: filed as antagonist, dose 1-100 nM
Integrin alpha-4/beta-1 [22] = target: T6, Integrin alpha-4/beta-1; assay: Antagonist activity at alpha4beta1 in human Jurkat E6.1 cells assessed as reduction in exposure of HUTS-21 epitope measured by mAb binding; type: cell-based; settings: filed as antagonist
In short: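 Jurkat E6.1 cells at 10⁶/mL in 1% BSA/HBSS incubated 30 min at 37 °C with compound. PE-labelled HUTS-21 mAb then added for 45 min at room temperature. Cells washed, 10,000 analysed by flow cytometry. MFI corrected to isotype control set to 0. Four independent experiments in duplicate.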

Integrin alpha-4/beta-1 [23] = target: T6, Integrin alpha-4/beta-1; assay: Antagonist activity at alpha4beta1 in human Jurkat E6.1 cells assessed as reduction in VCAM-1 induced ERK1/2 phosphorylation at 1 to 100 pM by Western blot analysis; type: cell-based; settings: filed as antagonist, dose 1-100 pM
Integrin alpha-V/beta-3 [24] = target: T1, Integrin alpha-V/beta-3; assay: Antagonist activity at alphaVbeta3 in human SK-MEL-24 cells assessed as reduction in cell adhesion to fibronectin pre-incubated for 30 mins before fibronectin and further incubated for 1 hr by nitrophenyl-N-acetyl-beta-D-glucosaminide substrate based chromogenic assay; in short: as §3
Integrin alpha-5/beta-1 [25] = target: T3, Integrin alpha-5/beta-1; assay: Antagonist activity at alpha5beta1 in human K562 cells assessed as assessed as reduction in ERK1/2 phosphorylation at 1 to 100 nM by Western blot analysis; type: cell-based; settings: filed as antagonist, dose 1-100 nM
Integrin alpha-V/beta-5 [26] = target: T5, Integrin alpha-V/beta-5; assay: Antagonist activity at alphaVbeta5 in human MCF7 cells assessed as reduction in cell adhesion to fibrinogen pre-incubated for 30 mins before fibrinogen and further incubated for 1 hr by nitrophenyl-N-acetyl-beta-D-glucosaminide substrate based chromogenic assay; in short: as §3

Row | Compound | Activity (K562) | EC50 [2] [µM] | IC50 (Integrin alpha-5/beta-1 [3]) [nM] | Activity (SK-MEL-24) | IC50 (Integrin alpha-V/beta-6 [4]) [µM] | IC50 (Integrin alpha-V/beta-5 [5]) [nM] | EC50 (Integrin alpha-V/beta-6 [6]) [µM] | IC50 (Integrin alpha-4/beta-1 [7]) [nM] | Activity (HT-29) | EC50 (Integrin alpha-V/beta-5 [9]) [nM] | EC50 [10] [µM] | IC50 (Integrin alpha-4/beta-1 [12]) [nM] | IC50 [15] [µM] | Activity (HEL) | IC50 (Integrin alpha-V/beta-6 [17]) [nM] | Activity (MCF7) | IC50 (Integrin alpha-V/beta-3 [18]) [nM] | IC50 [19] [µM] | other results
1 | NCc1ccc(NC(=O)N2C(=O)CC2CC(=O)NCC(=O)O)cc1.O=C(O)C(F)(F)F (centres undefined) | Non-Toxic | > 5 | > 1000 | Non-Toxic | > 5 | 104 | > 5 | > 5000 | Non-Toxic | 505 | > 5 | > 1000 | > 5 | Non-Toxic | > 1000 | Non-Toxic | 1.2 | > 5 | Activity (Integrin alpha-V/beta-3 [1]): inactive; EC50 (Integrin alpha-4/beta-1 [8]): > 5 µM; Activity (Integrin alpha-V/beta-3 [11]): Dose-dependent effect; Activity (Integrin alpha-V/beta-3 [13]): Dose-dependent effect; IC50 [14]: > 1000 nM; Activity (Integrin alpha-V/beta-3 [16]): inactive
2 | Cc1ccccc1NC(=O)N1C(=O)C[C@H]1C(=O)O | Non-Toxic | > 5 | 114 | Non-Toxic | > 5 | > 1000 | > 5 | 1.39 | Non-Toxic | > 5000 | > 5 | 1.1 | > 5 | Non-Toxic | > 1000 | Non-Toxic | 285 | > 5 | IC50 (Integrin alpha-5/beta-1 [20]): 158 nM; Activity (Integrin alpha-4/beta-1 [21]): Active; Activity (Integrin alpha-4/beta-1 [22]): Dose-dependent effect; Activity (Integrin alpha-4/beta-1 [23]): Dose-dependent effect; IC50 (Integrin alpha-V/beta-3 [24]): 352 nM; Activity (Integrin alpha-5/beta-1 [25]): Dose-dependent effect; IC50 (Integrin alpha-V/beta-5 [26]): > 5 µM
